Reference: ChEMBL document CHEMBL1127079, “Substituted chromenes as potent, orally active 5-lipoxygenase inhibitors” (J Med Chem, 1993)

Key:
[1] = molecular target: T1, Polyunsaturated fatty acid 5-lipoxygenase (Homo sapiens) (UniProt P09917); test: Ex vivo inhibition of LTB4 production by measurement of A-23187-stimulated LTB-4 production in dog blood at 1 mg/kg po.; assay type: functional, organism-based; parameters: dose 1 mg/kg; conditions: Canis lupus familiaris, target entry is the homologue from another species
T1 sequence (whole entry): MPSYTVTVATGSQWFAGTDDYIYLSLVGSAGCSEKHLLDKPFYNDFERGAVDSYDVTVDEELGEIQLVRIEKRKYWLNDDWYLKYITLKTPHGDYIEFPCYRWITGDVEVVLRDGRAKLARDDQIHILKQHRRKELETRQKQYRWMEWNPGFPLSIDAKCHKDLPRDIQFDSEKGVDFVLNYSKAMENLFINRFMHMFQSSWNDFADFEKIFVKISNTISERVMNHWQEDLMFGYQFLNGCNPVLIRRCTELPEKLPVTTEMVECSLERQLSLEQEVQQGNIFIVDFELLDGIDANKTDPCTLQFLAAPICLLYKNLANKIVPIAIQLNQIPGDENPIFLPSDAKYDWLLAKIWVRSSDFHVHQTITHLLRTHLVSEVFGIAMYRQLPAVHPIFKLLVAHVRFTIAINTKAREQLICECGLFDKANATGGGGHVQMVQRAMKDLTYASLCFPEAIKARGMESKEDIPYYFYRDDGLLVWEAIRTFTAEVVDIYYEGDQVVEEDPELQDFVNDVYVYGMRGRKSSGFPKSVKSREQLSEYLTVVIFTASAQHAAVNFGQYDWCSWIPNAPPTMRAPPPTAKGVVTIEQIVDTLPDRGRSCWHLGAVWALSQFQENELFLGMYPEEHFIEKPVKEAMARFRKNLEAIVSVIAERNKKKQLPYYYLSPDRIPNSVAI
Procedure, shortened: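 Fasted beagles (8–15 kg) dosed orally by intubation, suspension in 3% cornstarch with 0.33% Tween 80 and 5% PEG 400, 5 mL/kg. Blood at -1, 0, 0.25–24 h stimulated ex vivo with A23187 100 μM + fMLP 10 μM final, 15 min, 37 °C; plasma LTB4 by RIA; percent inhibition relative to mean predose (-1, 0 h) values.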

[2] = Duration of action where maximum inhibition of LTB4 formation is achieved at 1 mg/kg po; assay type: functional, organism-based; parameters: dose 1 mg/kg; conditions: Canis lupus familiaris
Procedure, shortened: (§1)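 Beagle dogs (8–15 kg, fasted 16–18 h, water allowed) dosed by oral intubation as suspension in 3% cornstarch/0.33% Tween 80/5% PEG 400 in water, 5 mL/kg. Jugular blood at -1, 0, 0.25, 0.5, 1, 3, 6, 9, 24 h; 1-mL aliquots stimulated 15 min at 37 °C with A23187 100 μM plus fMLP 10 μM (final); plasma LTB4 by RIA. DA read graphically: time from maximum inhibition to 50% of maximum.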

[3] = Duration of action where maximum inhibition of LTB4 formation is achieved at 3 mg/kg po; assay type: functional, organism-based; parameters: dose 3 mg/kg; conditions: Canis lupus familiaris; procedure, shortened: as §1
[4] = tested on: Arachidonate 5-lipoxygenase (Canis lupus familiaris); test: Ex vivo inhibition of LTB-4 determined by measurement of A-23187-stimulated LTB-4 production in dog blood at 3 mg/kg po; conditions: target entry is the homologue from another species
[5] = Duration of action where maximum inhibition of LTB4 formation is achieved at 10 mg/kg po; assay type: functional, organism-based; parameters: dose 10 mg/kg; conditions: Canis lupus familiaris; procedure, shortened: as §1
[6] = Duration of action where maximum inhibition of LTB4 formation is achieved at 1 mg/kg iv; assay type: functional, organism-based; parameters: dose 1 mg/kg; conditions: Canis lupus familiaris
Procedure, shortened: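 Beagle dogs (8–15 kg, fasted) given iv bolus in forearm in DMA/PEG 400 (25:75), 0.1 mL/kg. Blood at -1, 0, 0.08, 0.25, 0.5, 1, 3, 6, 9, 24 h; aliquots stimulated with A23187 100 μM + fMLP 10 μM final, 15 min, 37 °C; plasma LTB4 by RIA. DA taken graphically from maximum inhibition to 50%-of-maximum level.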

[7] = tested on: Arachidonate 5-lipoxygenase (Canis lupus familiaris); test: Ex vivo inhibition of LTB-4 determined by measurement of A-23187-stimulated LTB-4 production in dog blood at 10 mg/kg po; conditions: target entry is the homologue from another species
[8] = molecular target: T1, Polyunsaturated fatty acid 5-lipoxygenase (Homo sapiens); test: Ex vivo inhibition of LTB-4 determined by measurement of A-23187-stimulated LTB-4 production in dog blood at 1 mg/kg iv; assay type: functional, organism-based; parameters: dose 1 mg/kg
Procedure, shortened: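 Beagles (8–15 kg, fasted 16–18 h) given iv forearm bolus in DMA/PEG 400 (25:75), 0.1 mL/kg. Jugular blood (serine/heparin) sampled -1 to 24 h; 1-mL aliquots stimulated with A23187 100 μM + fMLP 10 μM final for 15 min at 37 °C, one aliquot unstimulated. Plasma LTB4 by RIA; inhibition versus mean of -1 and 0 h predose values.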

[9] = Duration of action is where maximum inhibition of LTB4 formation is achieved at 1 mg/kg po; assay type: functional, organism-based; parameters: dose 1 mg/kg; conditions: Canis lupus familiaris; procedure, shortened: as §1
[10] = molecular target: T2, Polyunsaturated fatty acid lipoxygenase ALOX12 (Homo sapiens, UniProt P18054); test: Inhibitory concentration against human platelet 12-lipoxygenase; assay type: functional
T2 sequence (P18054 whole entry): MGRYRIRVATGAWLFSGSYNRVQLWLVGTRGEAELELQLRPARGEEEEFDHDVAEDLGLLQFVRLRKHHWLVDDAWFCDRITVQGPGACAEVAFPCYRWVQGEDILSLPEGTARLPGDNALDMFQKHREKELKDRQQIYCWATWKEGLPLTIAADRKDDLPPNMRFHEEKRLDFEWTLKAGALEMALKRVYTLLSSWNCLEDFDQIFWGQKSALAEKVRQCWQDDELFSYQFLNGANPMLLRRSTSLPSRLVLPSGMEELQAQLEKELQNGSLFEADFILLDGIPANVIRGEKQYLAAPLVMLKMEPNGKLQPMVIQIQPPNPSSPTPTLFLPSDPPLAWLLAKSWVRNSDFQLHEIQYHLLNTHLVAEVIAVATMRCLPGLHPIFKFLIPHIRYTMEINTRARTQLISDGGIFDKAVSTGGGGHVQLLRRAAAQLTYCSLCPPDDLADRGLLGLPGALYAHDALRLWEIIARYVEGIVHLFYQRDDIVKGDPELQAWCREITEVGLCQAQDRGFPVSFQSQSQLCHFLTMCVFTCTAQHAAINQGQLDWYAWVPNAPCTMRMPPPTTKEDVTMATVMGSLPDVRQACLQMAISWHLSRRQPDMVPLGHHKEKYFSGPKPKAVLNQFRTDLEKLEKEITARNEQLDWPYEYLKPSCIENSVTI
Procedure, shortened: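 Cytoplasmic fraction of lysed human platelets, diluted to give 50% AA conversion, preincubated with inhibitor 5 min at 37 °C in 0.1 M Tris-HCl pH 8.0 with 1 mM glutathione and 10 μM indomethacin. 1-[14C]AA added, 15 min at 37 °C; 12-HETE separated by TLC and counted.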

[11] = molecular target: T3, Prostaglandin G/H synthase (cyclooxygenase) (Ovis aries, UniProt P05979+P79208); test: Inhibitory concentration against sheep seminal vesicle Prostaglandin G/H synthase; assay type: functional, tissue-based
T3 sequence (P05979 whole entry): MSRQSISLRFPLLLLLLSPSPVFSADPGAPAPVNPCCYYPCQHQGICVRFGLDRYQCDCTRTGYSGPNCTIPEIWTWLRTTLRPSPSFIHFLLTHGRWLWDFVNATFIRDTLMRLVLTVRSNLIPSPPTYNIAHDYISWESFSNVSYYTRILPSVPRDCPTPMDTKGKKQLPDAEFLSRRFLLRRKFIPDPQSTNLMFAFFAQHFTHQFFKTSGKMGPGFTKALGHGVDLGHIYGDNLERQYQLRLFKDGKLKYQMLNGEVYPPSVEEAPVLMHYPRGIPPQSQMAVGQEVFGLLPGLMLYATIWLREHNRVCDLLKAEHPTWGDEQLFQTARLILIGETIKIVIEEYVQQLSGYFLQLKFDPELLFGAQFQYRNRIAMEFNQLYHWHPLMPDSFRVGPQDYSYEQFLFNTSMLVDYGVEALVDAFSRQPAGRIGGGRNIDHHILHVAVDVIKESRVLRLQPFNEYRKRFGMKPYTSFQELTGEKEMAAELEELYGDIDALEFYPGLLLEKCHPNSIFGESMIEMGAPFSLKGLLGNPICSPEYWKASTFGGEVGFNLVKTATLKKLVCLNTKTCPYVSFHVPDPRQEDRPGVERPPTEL
T3 sequence (P79208 whole entry): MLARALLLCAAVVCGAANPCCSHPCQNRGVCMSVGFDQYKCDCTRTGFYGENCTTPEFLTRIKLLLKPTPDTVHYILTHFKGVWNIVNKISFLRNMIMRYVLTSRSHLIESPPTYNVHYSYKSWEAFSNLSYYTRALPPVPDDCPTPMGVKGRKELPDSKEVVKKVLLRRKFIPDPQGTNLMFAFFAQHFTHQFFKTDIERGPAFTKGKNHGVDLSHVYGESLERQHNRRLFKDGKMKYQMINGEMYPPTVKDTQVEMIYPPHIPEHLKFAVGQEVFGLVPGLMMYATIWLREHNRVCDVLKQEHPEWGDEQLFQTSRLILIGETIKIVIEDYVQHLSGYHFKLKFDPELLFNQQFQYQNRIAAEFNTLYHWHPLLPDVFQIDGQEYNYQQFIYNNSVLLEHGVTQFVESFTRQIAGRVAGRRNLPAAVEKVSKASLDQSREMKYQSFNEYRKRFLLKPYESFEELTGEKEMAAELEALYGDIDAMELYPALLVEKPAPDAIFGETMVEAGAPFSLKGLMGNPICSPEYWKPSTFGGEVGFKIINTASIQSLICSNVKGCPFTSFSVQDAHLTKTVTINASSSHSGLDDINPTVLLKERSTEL
Procedure, shortened: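 Lyophilized sheep seminal vesicle microsomes as cyclooxygenase source; conversion of [14C]AA to PGE2 with compounds over a wide concentration range in 0.1 M Tris-HCl pH 8.4 (or 1% ethanol). PGs extracted into ethyl acetate, separated by TLC, PGE2 zones counted by scintillation.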

Row | inhibition [1] | Duration [2] | Duration [6] | inhibition [8] | also measured | SMILES
1 | 91% | 2.8 h |  |  |  | CC1Oc2ccc(OCc3ccccc3)cc2C=C1CN(O)C(N)=O (stereo not drawn)
2 | > 90% | 4 h |  |  | Duration [3]: > 6 h; inhibition [4]: > 95% | NC(=O)N(O)CC1=Cc2cc(OCCCc3ccccc3)ccc2OC1
3 |  |  | 3 h | 82% | Duration [5]: > 6 h; inhibition [7]: > 95% | NC(=O)N(O)CC1=Cc2cc(OCc3ccc(C(F)(F)F)cc3)ccc2OC1
4 | 65% | 2.6 h |  |  |  | CC1(C)Oc2ccc(Oc3ccccc3)cc2C=C1CN(O)C(N)=O
5 | > 95% |  |  | > 95% | Duration [9]: 13 h | NC(=O)N(O)CC1=Cc2cc(Oc3ccc(F)cc3)ccc2OC1
6 |  |  | 8.1 h | > 95% |  | CCCNC(=O)N(O)CC1=Cc2cc(Oc3ccccc3)ccc2OC1
7 | 80% |  |  |  | Duration [9]: 4.2 h | C=CCNC(=O)N(O)CC1=Cc2cc(Oc3ccccc3)ccc2OC1
8 | 60% | 3.8 h | 5.1 h | > 95% |  | CCNC(=O)N(O)CC1=Cc2cc(Oc3ccccc3)ccc2OC1
9 |  |  |  |  | Duration [5]: 3.8 h; inhibition [7]: > 95% | NC(=O)N(O)CC1=Cc2cc(Br)ccc2OC1
10 | 60% | 1 h |  |  |  | NC(=O)N(O)CC1=Cc2cc(-c3ccccc3)ccc2OC1
11 | > 95% |  |  | > 95% | Duration [3]: 35 h; IC50 [10]: 640 nM; Duration [9]: 14 h | NC(=O)N(O)CC1=Cc2cc(Oc3ccccc3)ccc2OC1
12 |  |  |  |  | IC50 [10]: 55000 nM | CC(c1cc2ccccc2s1)N(O)C(N)=O (stereo not drawn) [ZILEUTON]
13 | > 95% |  | 20 h | > 95% | Duration [3]: 42 h; IC50 [10]: 410 nM; IC50 [11]: > 100000 nM; Duration [9]: 15 h | CNC(=O)N(O)CC1=Cc2cc(Oc3ccc(F)cc3)ccc2OC1
14 |  |  | 1.2 h |  | Duration [5]: > 6 h | COc1ccc2c(c1)C=C(CN(O)C(N)=O)CO2
15 | > 95% | 4.8 h | 7.4 h | > 95% |  | NC(=O)N(O)CC1COc2ccc(Oc3ccccc3)cc2C1 (stereo not drawn)
16 | > 95% | 9 h | 5 h | > 95% |  | CC1Oc2ccc(Oc3ccccc3)cc2C=C1CN(O)C(N)=O (stereo not drawn)
17 |  |  |  |  | Duration [3]: 2.2 h; inhibition [4]: 60% | CCCCCCOc1ccc2c(c1)C=C(CN(O)C(N)=O)CO2
18 | > 95% | 11 h | 8.4 h | > 95% |  | CNC(=O)N(O)CC1=Cc2cc(Oc3ccccc3)ccc2OC1
19 | 59% |  | 19 h | > 95% | Duration [5]: > 6 h; inhibition [4]: > 95%; Duration [9]: 5 h; inhibition [7]: > 95% | NC(=O)N(O)CC1=Cc2cc(OCc3ccccc3)ccc2OC1
